Experimental data reported in ChEMBL document CHEMBL3085734, “Indole diterpene alkaloids as novel inhibitors of the Wnt/β-catenin pathway in breast cancer cells” (Eur J Med Chem, 2013).
Active and inactive are the calls of the source. The calls are words filed in the database; no cut-off is given here.

How the values were obtained:
[1] = test system: MDA-MB-231; assay: Antimigratory activity against human MDA-MB-231 cells after 24 hrs by wound-healing assay; type: functional, cell-based; details: MDA-MB-231, 24 h
In short: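 Confluent MDA-MB-231 monolayers scratched with a pipette tip, then washed. Compounds added in 0.5% FBS medium, in triplicate, for 24 h. Cells then fixed and stained with Diff-Quick. Cells that migrated into the wound were counted in at least five random fields at 400X.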

[2] = test system: MDA-MB-231; assay: Antiproliferative activity against human MDA-MB-231 cells after 72 hrs by MTT assay; type: functional, cell-based; details: MDA-MB-231, 72 h
In short: (§1)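 Seeding: MCF-7 at 10×10³ and MDA-MB-231 at 8×10³ cells/well, attached overnight. Medium: serum-free RPMI for MCF-7 and RPMI with 5% FBS for MDA-MB-231, with graded compound doses, for 72 h at 37°C. Readout: MTT (1 mg/mL) for 4 h, formazan dissolved in DMSO, absorbance at 570 nm. Cell numbers taken from a standard curve as % survival versus DMSO. IC50 obtained by nonlinear regression. Final DMSO ≤0.2%.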

[3] = test system: MCF7; assay: Antiproliferative activity against human MCF7 cells after 72 hrs by MTT assay; type: functional, cell-based; details: MCF7, 72 h; in short: as §1
[4] = test system: MDA-MB-231; assay: Antiinvasive activity against human MDA-MB-231 cells at 7.5 to 15 uM after 24 hrs by cultrex BME assay
[5] = test system: Mus musculus; assay: Toxicity in CD-1 mouse assessed as incidence of tremor at 19.6 mg/kg, ip measured every 10 to 15 mins for 8 hrs up to day 14; type: organism-based; design: dose 19.6 mg/kg, route intraperitoneal; details: in vivo
In short: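 Male CD-1 mice (18–22 g), housed individually. Compounds given ip in DMSO diluted with saline (DMSO ≤2.0 µL/g). Up-and-Down Procedure per EPA 870.1100: sigma 0.33, starting dose 1.92 mg/kg, changed in 3.2-fold steps by tremor response, range 0.19–19.6 mg/kg. Observed every 10–15 min for 1 h, hourly for 8 h, then daily to day 14. Tremor EC50 calculated with AOT425StatPgm.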

[6] = biological target: Calcium-activated potassium channel slo-1 (Caenorhabditis elegans, UniProt Q95V25); assay: Inhibition of wild type L4 larval stage of Caenorhabditis elegans N2 bristol BK channel assessed as induction of reversal locomotion at 1 uM after 42 hrs
Calcium-activated potassium channel slo-1, sequence (Q95V25 whole entry): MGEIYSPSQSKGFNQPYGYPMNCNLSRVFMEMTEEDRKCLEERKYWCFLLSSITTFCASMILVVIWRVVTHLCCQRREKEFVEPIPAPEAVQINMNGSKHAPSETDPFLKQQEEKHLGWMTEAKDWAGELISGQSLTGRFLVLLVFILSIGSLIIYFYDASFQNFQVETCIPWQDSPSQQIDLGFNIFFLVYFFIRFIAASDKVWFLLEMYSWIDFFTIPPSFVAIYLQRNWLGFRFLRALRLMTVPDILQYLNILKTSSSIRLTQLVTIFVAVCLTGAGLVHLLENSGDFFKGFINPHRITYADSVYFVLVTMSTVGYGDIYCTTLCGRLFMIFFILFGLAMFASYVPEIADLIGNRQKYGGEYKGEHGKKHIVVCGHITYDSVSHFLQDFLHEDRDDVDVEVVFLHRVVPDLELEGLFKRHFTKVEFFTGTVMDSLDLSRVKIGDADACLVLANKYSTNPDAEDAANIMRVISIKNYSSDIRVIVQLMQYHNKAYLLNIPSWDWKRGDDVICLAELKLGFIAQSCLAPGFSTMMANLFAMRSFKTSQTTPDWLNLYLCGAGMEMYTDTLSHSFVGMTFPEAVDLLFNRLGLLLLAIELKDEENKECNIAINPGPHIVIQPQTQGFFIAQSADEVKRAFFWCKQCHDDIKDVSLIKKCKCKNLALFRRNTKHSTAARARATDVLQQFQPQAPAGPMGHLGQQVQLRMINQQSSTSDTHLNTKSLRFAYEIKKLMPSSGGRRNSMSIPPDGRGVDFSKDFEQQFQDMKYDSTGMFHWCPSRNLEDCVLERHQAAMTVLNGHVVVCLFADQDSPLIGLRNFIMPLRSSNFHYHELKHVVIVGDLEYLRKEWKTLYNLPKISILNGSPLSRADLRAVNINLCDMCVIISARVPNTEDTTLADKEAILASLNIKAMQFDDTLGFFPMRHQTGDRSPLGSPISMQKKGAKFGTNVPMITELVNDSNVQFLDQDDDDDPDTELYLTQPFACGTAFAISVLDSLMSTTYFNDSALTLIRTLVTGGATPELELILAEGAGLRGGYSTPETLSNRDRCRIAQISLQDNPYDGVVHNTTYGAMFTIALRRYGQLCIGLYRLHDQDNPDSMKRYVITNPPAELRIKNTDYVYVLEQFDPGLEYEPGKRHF
In short: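 30–40 synchronized L1 larvae of wild-type N2 placed on OP50-seeded NGM plates containing 1.0 µM compound or DMSO. Incubated 42 h at 20°C. L4 worms then moved to unseeded NGM and acclimatized 1 min before reversals were counted, at least 10 worms per treatment. slo-1(js379) strain NM1968 served as positive control.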

[7] = test system: MDA-MB-231; assay: Inhibition of Wnt/beta-catenin signaling pathway in human MDA-MB-231 cells assessed as decrease in expression of beta-catenin level at 48.2 uM after 48 hrs by DAPI staining-based confocal laser scanning microscopy; type: cell-based
In short: (§2)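 MDA-MB-231 cells seeded at 5×10⁴/chamber and attached overnight in 10% FBS. Treated 48 h in 0.5% FBS medium. Cells fixed in −20°C methanol and blocked with 2% BSA-TBST. Stained with anti-total β-catenin (1:300, overnight at 4°C), then Alexa Fluor 594 secondary, with DAPI counterstain. Confocal imaging at 200X; red intensity compared with untreated control. Duplicate chambers, experiments repeated at least three times.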

[8] = test system: MDA-MB-231; assay: Inhibition of Wnt/beta-catenin signaling pathway in human MDA-MB-231 cells assessed as decrease in expression of beta-catenin level at 9.6 uM after 48 hrs by DAPI staining-based confocal laser scanning microscopy; type: cell-based
In short: (§3)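 MDA-MB-231 cells, 5 × 10^4 per chamber (2 replicates/group), attached overnight in 10% FBS medium, then treated 48 h in 0.5% FBS medium (final DMSO ≤0.2%). Methanol-fixed at −20 °C, blocked in 2% BSA-TBST, anti-total β-catenin (1:300, overnight 4 °C), Alexa Fluor 594 secondary, DAPI counterstain. Confocal imaging at 200X; red intensity compared with vehicle; ≥3 independent repeats.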

[9] = test system: Mus musculus; assay: Toxicity in ip dosed CD-1 mouse assessed as incidence of tremor measured every 10 to 15 mins for 8 hrs up to day 14; type: organism-based
In short: (§4)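 Male CD-1 mice (18–22 g), housed singly 3 days beforehand, given a single i.p. dose of DMSO stock diluted in saline (DMSO ≤2.0 µL/g); vehicle controls. Up-and-Down Procedure per EPA 870.1100 (sigma 0.33): start 1.92 mg/kg, then ×3.2 up or down according to tremor response, range 0.19–19.6 mg/kg. Tremors scored over 14 days; EC50 from AOT425StatPgm.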

[10] = test system: Mus musculus; assay: Toxicity in CD-1 mouse assessed as incidence of tremor at 0.60 mg/kg, ip measured every 10 to 15 mins for 8 hrs up to day 14; type: organism-based; design: dose 0.6 mg/kg, route intraperitoneal; details: in vivo, 0.6 mg/kg; in short: as §4
[11] = test system: Mus musculus; assay: Toxicity in CD-1 mouse assessed as incidence of tremor at 0.19 mg/kg, ip measured every 10 to 15 mins for 8 hrs up to day 14; type: organism-based; design: dose 0.19 mg/kg, route intraperitoneal; details: in vivo; in short: as §4
[12] = test system: Mus musculus; assay: Toxicity in CD-1 mouse assessed as incidence of tremor at 1.92 mg/kg, ip measured every 10 to 15 mins for 8 hrs up to day 14; type: organism-based; design: dose 1.92 mg/kg, route intraperitoneal; details: in vivo; in short: as §4
[13] = test system: MDA-MB-231; assay: Inhibition of Wnt/beta-catenin signaling pathway in human MDA-MB-231 cells assessed as decrease in expression of beta-catenin level at 7.6 uM after 48 hrs by DAPI staining-based confocal laser scanning microscopy; type: cell-based; in short: as §2
[14] = test system: MDA-MB-231; assay: Inhibition of Wnt/beta-catenin signaling pathway in human MDA-MB-231 cells assessed as decrease in expression of beta-catenin level at 8 uM after 48 hrs by DAPI staining-based confocal laser scanning microscopy; type: cell-based; in short: as §3
[15] = Inhibition of Wnt/beta-catenin signaling pathway in mouse C2C12 cells assessed as induction of nuclear translocation of beta-catenin after 24 hrs by propidium iodide staining-based laser scanning cytometry; type: cell-based; details: C2C12, 24 h
[16] = test system: MDA-MB-231; assay: Inhibition of Wnt/beta-catenin signaling pathway in human MDA-MB-231 cells assessed as decrease in expression of beta-catenin level at 19 uM after 48 hrs by DAPI staining-based confocal laser scanning microscopy; type: cell-based; in short: as §3

SMILES	IC50 [1] [µM]	IC50 [2] [µM]	IC50 [3] [µM]	Activity [4]	inhibition (INH) [6]	further results
C=C(C)[C@H]1O[C@H]2CC[C@@]3(C)[C@@](O)(CC[C@H]4[C@@H]5OC(C)(C)[C@@H]6C[C@@H]7C(=C)Cc8c(Cl)cc9c(c5c(n9Cc5cccc(OC)c5)[C@@]43C)c8[C@@]76O)[C@]23O[C@@H]3[C@H]1OCc1cccc(OC)c1	> 50	> 50	> 50	Active	–	–
C=C(C)[C@H]1O[C@H]2CC[C@@]3(C)[C@@](O)(CC[C@H]4[C@@H]5OC(C)(C)[C@@H]6C[C@@H]7C(=C)Cc8c(Cl)cc9c(c5c(n9C)[C@@]43C)c8[C@@]76O)[C@]23O[C@@H]3[C@H]1OC	> 50	> 50	> 50	Active	Not Active	Activity [5]: ND(Insoluble)
C=C(C)[C@H]1O[C@H]2CC[C@@]3(C)[C@@](O)(CC[C@H]4[C@@H]5OC(C)(C)[C@@H]6C[C@@H]7C(=C)Cc8c(Cl)cc9[nH]c(c5c9c8[C@@]76O)[C@@]43C)[C@]23O[C@@H]3[C@H]1OC	> 50	> 50	22.7	Active	–	–
C=C(C)[C@H]1O[C@H]2CC[C@@]3(C)[C@@](O)(CC[C@H]4[C@@H]5OC(C)(C)[C@@H]6C[C@@H]7C(=C)Cc8c(Cl)cc9[nH]c(c5c9c8[C@@]76OO)[C@@]43C)[C@]23O[C@@H]3[C@H]1O	> 50	> 50	> 50	Active	–	–
C=C1Cc2c(Cl)cc3[nH]c4c5c3c2[C@@]2(O)[C@@H]1C[C@H]2C(C)(C)O[C@H]5[C@@H]1CC[C@@]2(O)[C@@]35O[C@@H]3[C@H](O)O[C@H]5CC[C@]2(C)[C@@]41C	48.2	43.8	13.3	Active	Not Active	inhibition [7]: Active; Activity [5]: ND(Insoluble)
C=C(C)[C@H]1O[C@H]2CC[C@@]3(C)[C@@](O)(CC[C@H]4[C@@H]5OC(C)(C)[C@@H]6C[C@@H]7C(=C)Cc8c(Br)cc9[nH]c(c5c9c8[C@@]76O)[C@@]43C)[C@]23O[C@@H]3[C@H]1O	–	–	–	–	Not Active	inhibition [8]: Active; EC50 [9]: 0.32 mg/kg; Activity [10]: Toxic; Activity [11]: Non-toxic; Activity [12]: Toxic
C=C(C)[C@H]1O[C@H]2CC[C@@]3(C)[C@@](O)(CC[C@H]4[C@@H]5OC(C)(C)[C@@H]6C[C@@H]7C(=C)Cc8c(Cl)cc9[nH]c(c5c9c8[C@@]76O)[C@@]43C)[C@]23O[C@@H]3[C@H]1OC(=O)c1ccccc1	> 50	13.8	> 50	Active	Not Active	Activity [5]: ND(Insoluble)
C=C1Cc2c(Cl)cc3[nH]c4c5c3c2[C@@]2(O)[C@@H]1C[C@H]2C(C)(C)O[C@H]5[C@@H]1CC[C@@]2(O)[C@@]35O[C@@H]3[C@@](O)(/C=C(/C)COC(C)=O)O[C@H]5CC[C@]2(C)[C@@]41C	> 50	10	32.3	–	–	–
C=C(C)[C@H]1O[C@H]2CC[C@@]3(C)[C@@](O)(CC[C@H]4[C@@H]5OC(C)(C)[C@H]6C[C@@H]7C(=C)Cc8c(Cl)cc9[nH]c(c5c9c8[C@@]76O)[C@@]43C)[C@]23O[C@@H]3[C@H]1O [PENITREM A]	–	–	–	–	Active	Activity [11]: Non-toxic; Activity [12]: Toxic
CC(C)(O)[C@@H]1CC[C@]2(C)[C@H](CC[C@@]3(C)[C@H]2CC[C@H]2Cc4c([nH]c5ccccc45)[C@@]23C)O1 [PASPALINE]	–	–	–	–	Not Active	inhibition [13]: Active
C=C(C)[C@H]1O[C@H]2CC[C@@]3(C)[C@@](O)(CC[C@H]4[C@@H]5OC(C)(C)[C@H]6C[C@@H]7C(=C)Cc8c(Cl)cc9[nH]c(c5c9c8[C@@]76O)[C@@]43C)[C@@]23O[C@H]3[C@H]1O [PENITREM A]	8.7	9.8	11.9	Active	–	inhibition [14]: Active; EC50 [15]: 0.98 µM
C=C(C)[C@H]1O[C@H]2CC[C@@]3(C)[C@@](O)(CC[C@H]4[C@@H]5OC(C)(C)[C@@H]6C[C@@H]7C(=C)Cc8c(Cl)cc9c(c5c(n9C)[C@@]43C)c8[C@@]76O)[C@]23O[C@@H]3[C@H]1O	> 50	> 50	–	Active	–	–
CC(C)=CCC[C@]1(C)[C@@H](O)CC[C@@]2(C)[C@H]1CC[C@H]1Cc3c([nH]c4ccccc34)[C@@]12C [EMINDOLE SB]	–	–	–	–	Not Active	inhibition [16]: Active
C=C(C)[C@H]1O[C@H]2CC[C@@]3(C)[C@@](O)(CC[C@H]4[C@@H]5OC(C)(C)[C@@H]6C[C@@H]7C(=C)Cc8c(Cl)cc9[nH]c(c5c9c8[C@@]76O)[C@@]43C)[C@]23O[C@@H]3[C@H]1OCc1ccccc1	> 50	> 50	> 50	–	–	–
C=C1Cc2c(Br)cc3[nH]c4c5c3c2[C@H]2[C@@H]1C[C@H]2C(C)(C)O[C@H]5[C@@H]1CC[C@@]2(O)[C@@]35O[C@@H]3[C@@H](O)[C@@H](C(=C)C)O[C@H]5CC[C@]2(C)[C@@]41C	–	–	–	–	–	EC50 [9]: 3.43 mg/kg; Activity [10]: Non-toxic; Activity [5]: Toxic
